# A selection: hits, their analogues and other compounds. The true share with any hit is near 1.2%.
# procasp3 activ: procaspase-3 (human) activation | AID 463141 | activation, % at 8.5 µM | 0.11% of 330,000 active | P42574 | recombinant procaspase-3 D3A, Ac-DEVD-pNA absorbance 405 nm;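 active means activation above the mean of all tested compounds plus 3 SD, cut at about 21% in these data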;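 further: 0% = DMSO alone and 100% = DMSO wells spiked with extra 5 µM PC-3 D3A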
#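 Evaluation: percent activation relative to control range; Material: Procaspase-3 D3A mutant, all three cleavage aspartates alanine; Compound: single dose, 8.5 µM nominal compound, 0.8% DMSO; Replication: one well per compound; Signal: absorbance at 405 nm, 0 and 120 min; Schedule: 1 h preincubation plus 2 h reaction at 25 °C.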
# TPT1 inhibitor: C. albicans TPT1 enzyme inhibition; recombinant caTPT1, FP RNA substrate dephosphorylation; inhibition, % at 5 µM; 0.81% of 300,000 active;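 active means inhibition above the mean of all tested compounds plus 3 SD, set per screening campaign, cut at about 24% in these data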;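 further: plate controls were DMSO alone for no effect and ferristatin control at 100 nM for full effect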
# procasp7 counter: counter-screen for procaspase-3 activators: activators of human procaspase-7; P55210; recombinant procaspase-7, Ac-DEVD-pNA absorbance 405 nm; D23A/D198A/D206A triple mutant, cannot self-cleave; scale: DMSO 0, 5 µM enzyme 100; activation, % at 8.5 µM; 0.093% of 330,000 active; AID 463210;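 active means percent activation above the screen-wide mean plus 3 SD, cut at about 25% in these data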
#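 System: Procaspase-7 triple mutant (PC-7 D3A); measure: % activation from two-timepoint absorbance difference, scaled to controls; times: 1 h compound preincubation, 2 h substrate cleavage, 25 °C; also added: Ac-DEVD-pNA substrate, 400 µM as added; measured by: Epi-absorbance of released pNA at 405 nm, two timepoints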
# IDE act: activators of human insulin-degrading enzyme in cells | activation, % at 5.96 µM | P14735 | HEK cells, FAbeta-B cleavage, fluorescence polarization; 0% vehicle, 100% cell-free pure enzyme wells | 0.073% of 340,000 active;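 active means activation above the mean of all tested compounds plus 3 SD, set per screening campaign, cut at about 17% in these data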
# Target sequence (P14735 whole entry, looked up): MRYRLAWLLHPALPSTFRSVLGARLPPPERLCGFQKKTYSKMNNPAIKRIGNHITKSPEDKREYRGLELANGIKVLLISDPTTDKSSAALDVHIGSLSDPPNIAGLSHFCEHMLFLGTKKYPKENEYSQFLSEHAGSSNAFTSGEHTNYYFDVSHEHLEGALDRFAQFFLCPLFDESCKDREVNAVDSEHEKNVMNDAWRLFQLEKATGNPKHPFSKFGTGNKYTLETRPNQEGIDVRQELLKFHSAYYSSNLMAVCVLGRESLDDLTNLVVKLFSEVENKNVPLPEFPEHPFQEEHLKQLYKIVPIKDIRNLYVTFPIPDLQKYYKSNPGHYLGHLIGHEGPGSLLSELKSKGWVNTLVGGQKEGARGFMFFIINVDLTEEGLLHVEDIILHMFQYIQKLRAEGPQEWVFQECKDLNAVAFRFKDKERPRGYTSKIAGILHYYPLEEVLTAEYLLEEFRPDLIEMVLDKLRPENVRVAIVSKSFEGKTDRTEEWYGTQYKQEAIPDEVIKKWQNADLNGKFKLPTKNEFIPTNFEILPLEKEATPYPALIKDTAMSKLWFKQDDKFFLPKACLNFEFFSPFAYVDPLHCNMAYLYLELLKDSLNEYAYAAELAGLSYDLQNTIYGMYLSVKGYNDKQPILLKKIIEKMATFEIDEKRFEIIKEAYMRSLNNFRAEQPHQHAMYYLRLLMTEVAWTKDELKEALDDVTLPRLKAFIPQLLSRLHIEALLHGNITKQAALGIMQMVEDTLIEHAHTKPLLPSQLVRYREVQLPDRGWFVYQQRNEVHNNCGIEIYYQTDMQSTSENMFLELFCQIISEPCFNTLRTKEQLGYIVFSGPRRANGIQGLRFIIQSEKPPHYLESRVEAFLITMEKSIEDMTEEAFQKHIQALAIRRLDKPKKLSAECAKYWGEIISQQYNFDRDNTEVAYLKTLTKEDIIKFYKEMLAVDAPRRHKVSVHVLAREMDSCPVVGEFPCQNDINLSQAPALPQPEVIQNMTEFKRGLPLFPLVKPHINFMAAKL
# IDE inh: cellular human IDE inhibition; AID 434962; inhibition, % at 5.59 µM; 0.41% of 320,000 active; HEK cells, FAbetaB cleavage, fluorescence polarization;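 active means percent inhibition above the average of all tested compounds plus 3 SD, set per screening campaign, cut at about 16% in these data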;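 further: IDE supplied by intact live HEK cells; FP after avidin binding of uncleaved biotin substrate so inhibition keeps polarization high; 0% = DMSO wells and 100% = 60 µM reference IDE inhibitor Ii1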
# caTPT1 confirm: TPT1 (C. albicans) inhibition, confirmation. shares compounds with TPT1 inhibitor. recombinant caTPT1, fluorescence polarization, RNase T1 coupled. inhibition, % at 5 µM. 74% of 2,400 active;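 active means inhibition above the primary screen limit, the mean inhibition of all tested compounds plus 3 SD, cut at about 25% in these data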
# RNase T1 inh: RNase T1 inhibition in TPT1 counter-screen. 83% of 2,400 active. shares compounds with TPT1 inhibitor. RNase T1 cleavage, fluorescence polarization, 1536-well. inhibition, % at 5 µM;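 active means inhibition above the solvent-only control well mean plus 3 SD, limit set per screening run, cut at about 23% in these data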;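 further: plate controls were DMSO wells with enzyme for no effect and wells without RNase T1 for full effect; inhibitors block cleavage so intact labeled substrate keeps polarization high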
# The depositor's hits bear a star; x = not tested or not shown.
SMILES,procasp3 activ,TPT1 inhibitor,procasp7 counter,IDE act,IDE inh,caTPT1 confirm,RNase T1 inh
Cc1cc(SCC(=O)NC2CC2)nc2ccccc12,-6,x,4,0,-4,x,x
CC(=O)Nc1ccc(NC(=O)C(C)Sc2nc3ccccc3c(=O)n2CC2CCCO2)cc1 (stereo not drawn),-3,-2,-2,-1,-1,x,x
N#CC1=C(N)SC(N)=C(C#N)C1c1ccc(C(F)(F)F)cc1,-25,20,-40,x,5,x,x
O=C(CC1Nc2ccccc2NC1=O)NCCc1ccccc1 (stereo not drawn),-7,-6,3,2,-2,x,x
CCC(C)NC(=O)c1cc2c(=O)[nH]c3ccc(C)cc3c2s1 (stereo not drawn),-7,29*,-1,3,0,7,14
O=Cc1ccc(N2CCCCCC2)cc1,6,0,7,1,0,x,x
CCc1nn2c(=O)cc(COC(=O)c3cc(Cl)c(OC)c(OC)c3)nc2s1,10,x,9,3,2,x,x
O=C(c1ccc2c(c1)OCO2)[C@@H]1[C@@H]2C(=O)N(C3CCCCC3)C(=O)[C@@H]2C2c3ccccc3C=CN21 (stereo partly drawn),x,x,x,-8,x,x,x
N#CCC(=O)Nc1ccc(C(=O)NCC(c2ccco2)N2CCCCC2)cc1 (stereo not drawn),2,48*,4,-1,2,56*,66*
COc1ccc(-n2c(O)c(/C=N/Nc3nc(C)cc(C)n3)c3ccccc3c2=O)cc1OC,-7,2,-12,0,-4,x,x
O=C1N/C(=C/c2ccc(N3CCCC3)cc2)C(=O)N1c1ccccc1,0,34*,3,-7,12,49*,63*
N#CC1=C(N)SC(N)=C(C#N)C1c1cccc(Oc2ccccc2)c1,-17,111*,-29,-7,1,54*,69*
CCSc1nc2sc3c(c2c(=O)n1-c1ccccc1)CCN(C)C3,0,8,6,-7,9,x,x
COc1ccc(/C=N/Nc2ccc(C(F)(F)F)cc2[N+](=O)[O-])cc1,-8,62*,-4,6,-2,7,12
COc1ccc(Nc2cc(Nc3cc(OC)c(OC)c(OC)c3)ncn2)cc1,2,4,-3,-1,-1,x,x
O=[N+]([O-])c1ccc(-c2ccc(/C=N/Nc3nc(NCc4ccccc4)nc(N4CCOCC4)n3)o2)cc1,3,87*,4,-1,3,89*,93*
Cc1cc(SCC(=O)NCC(c2cccs2)N2CCOCC2)c(C)cc1Br (stereo not drawn),2,1,5,1,-4,x,x
COCCCn1c(O)c(/C=C2\N=C(C#N)C(=Nc3ccc(C)cc3)O2)sc1=S,0,79*,-16,-12,10,80*,85*
CSc1ccc(CN2CCN(C(C)C)C(CCO)C2)cc1 (stereo not drawn),0,-1,4,5,-3,x,x
COc1ccc(Cl)cc1NC(=O)CN1CCN(Cc2ccccc2)CC1,-4,5,2,5,-1,x,x
Cc1cc(SCC(=O)NCC2CCCO2)nc2ccccc12 (stereo not drawn),6,30*,6,-7,9,55*,67*
O=C(NCC1CCCO1)c1cccc(S(=O)(=O)N(Cc2ccccc2)c2ccccc2)c1 (stereo not drawn),1,-3,13,9,1,x,x
Cc1cc(/C=c2\sc3nc4ccccc4n3c2=O)c(C)n1-c1ccc(C(=O)O)cc1,x,x,x,1,x,x,x
COc1ccc(/C=C2\Oc3cc(OCC(=O)N4CCC[C@H]4CO)ccc3C2=O)c(OC)c1,-5,65*,-13,-5,4,85*,93*
CCc1cc2c(=O)[nH]c(-c3ccncc3)nc2s1,-13,29*,4,-1,4,3,6
SMILES,procasp3 activ,TPT1 inhibitor,procasp7 counter,IDE act,IDE inh,caTPT1 confirm,RNase T1 inh
N#CC1=C(N)SC(N)=C(C#N)C1c1ccc([N+](=O)[O-])cc1,-18,40*,-15,-4,1,7,9
O=C1c2cccc3c(N4CCCCC4)ccc(c23)C(=O)N1CCO,-7,50*,-3,-35,51*,4,18
CS(=O)(=O)N(CC(=O)N1CCN(Cc2ccccc2)CC1)c1cccc([N+](=O)[O-])c1,-4,-3,10,2,3,x,x
O=C(/C=C/c1ccc2ccccc2n1)c1cc(Cl)ccc1O,-17,44*,-13,1,7,46*,59*
Cc1c(N=C/C=C2\N(C)c3ccccc3C2(C)C)c(=O)n(-c2ccccc2)n1C,2,1,-5,0,1,x,x
O=C1CNC(=O)/C(=C\c2ccccc2)N1,6,-4,6,2,0,x,x
O=C(NCCc1ccc(O)c(O)c1)C1COc2ccccc2O1 (stereo not drawn),-14,0,-30,1,-4,x,x
Cc1ccc(S(=O)(=O)N2CCC(C(=O)OCC(=O)NCc3cccc(Cl)c3)CC2)cc1C,2,x,8,4,-2,x,x
COc1ccc(N/C=C/C(=O)C(F)(F)F)cc1,3,1,0,3,-1,x,x
Cc1cc(C)n2nc(SCCCC(=O)c3ccc(F)cc3)nc2n1,8,-2,3,-1,-3,x,x
Cc1cc(-c2cccs2)c2c(N)c(C(=O)c3ccc4c(c3)OCO4)sc2n1,-1,37*,-6,-1,5,58*,67*
COc1ccc2c3c([nH]c2c1)[C@H]1C[C@H]2[C@H](C[C@@H](O)[C@H](OC)[C@H]2C(=O)O)CN1CC3,5,0,6,-1,-3,x,x
COc1cc(C2C(C#N)=C(N)N(c3ccc(F)cc3)C3=C2S(=O)(=O)CC3)ccc1O (stereo not drawn),-9,32*,-11,0,2,13,26*
CC1Nc2ccc(C(=O)NC3CCCCC3)cc2NC1=O (stereo not drawn),-3,34*,7,-3,0,39*,48*
CC/C(C)=N\N=C\c1c(O)n(CC)c2cc(C3=NNC(=O)CC3)ccc12,-8,51*,-10,3,0,35*,47*
CC1=Nc2ccccc2/C1=C\c1nc(-c2ccc(C(F)(F)F)cc2)oc1O,0,156*,11,-10,4,152*,142*
O=C(O)C1Nc2c(O)cc(Cl)c([N+](=O)[O-])c2C2C=CCC12 (stereo not drawn),2,84*,-1,9,-3,15,10
COC(=O)Cn1c(CN2CCN(c3ccc(F)cc3)CC2)nc2c1c(=O)n(C)c(=O)n2C,3,90*,-1,0,0,1,8
O=C(O)c1ccc(/C=C2\SC(=S)N(NC(=O)c3ccccc3)C2=O)cc1,-5,11,-10,0,-1,x,x
